The species entered for series [1] is Mus musculus. The experiment in a line: Tissue distribution expressed as percentage injected dose per gram of tissue in normal mice thyroid after 4 hour. Conditions: in vivo. The format is ADME, organism-based, Thyroid gland. In outline: (§1)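 Normal BALB/c mice, 26–29 g, given 4 μCi of the nca 18F tracer via tail vein. Groups killed with halothane at 1, 2 or 4 h post-injection. Tissues washed in saline, blot-dried, weighed and γ-counted for ¹⁸F. Values are mean ± SD as % ID/g; n = 10 at 1 and 2 h, n = 5 at 4 h.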

Series [2] is filed under the species Mus musculus. The experiment in a line: Tissue distribution expressed as percentage injected dose per gram of tissue in normal mice blood after 4 hour. The class given is ADME, organism-based. Conditions: in vivo. The method in brief:
as §1

Series [3] is filed under the species Mus musculus. The experiment in a line: Tissue distribution expressed as percentage injected dose per gram of tissue in normal mice small intestine after 2 hour. The format is ADME, organism-based. Particulars: in vivo. In outline:
as §1

The species named for series [4] is Mus musculus. The experiment in a line: Tissue distribution expressed as percentage injected dose per gram of tissue in normal mice kidney after 1 hour. The class given is ADME, organism-based. Particulars: in vivo. The method in brief:
as §1

Series [5] is filed under the species Mus musculus. The experiment in a line: Tissue distribution expressed as percentage injected dose per gram of tissue in normal mice lungs after 2 hour. The class given is ADME, organism-based, Lung. Particulars: in vivo. In outline: as §1
Series [6] is filed under the species Mus musculus. The experiment in a line: Tissue distribution expressed as percentage injected dose per gram of tissue in normal mice spleen after 4 hour. The class given is ADME, organism-based. Particulars: in vivo. In outline:
as §1

The species entered for series [7] is Mus musculus. The experiment in a line: Tissue distribution expressed as percentage injected dose per gram of tissue in normal mice heart after 1 hour. The class given is ADME, organism-based. Conditions: in vivo. In outline:
as §1

The species entered for series [8] is Mus musculus. The experiment in a line: Tissue distribution expressed as percentage injected dose per gram of tissue in normal mice small intestine after 4 hour. The format is ADME, organism-based. Conditions: in vivo. In outline:
as §1

Series [9] is filed under the species Mus musculus. The experiment in a line: Tissue distribution expressed as percentage injected dose per gram of tissue in normal mice stomach after 1 hour. The class given is ADME, organism-based. Particulars: in vivo. In outline:
as §1

Series [10] is filed under the species Mus musculus. The experiment in a line: Tissue distribution expressed as percentage injected dose per gram of tissue in normal mice stomach after 4 hour. Particulars: in vivo. The format is ADME, organism-based. The method in brief:
as §1

The subject of series [11] is SK-N-SH. The experiment in a line: The compound was tested for the concentration of inhibition by unlabelled analogues to SK-N-SH human neuroblastoma cells. The class given is functional, cell-based. In outline:
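SK-N-SH neuroblastoma cells, 4 × 10⁵/well, with about 1 μCi 18F-labelled tracer or 0.1 μCi nca [¹²⁵I]MIBG plus graded concentrations of unlabelled benzylguanidines, in triplicate; 2 h at 37 °C. Nonspecific binding: 1 μM desipramine preincubation, 30 min. Cells washed twice in PBS, lysed in 0.5 N NaOH, γ-counted. Specific binding as % of control plotted against inhibitor concentration.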

The species named for series [12] is Mus musculus. The experiment in a line: Tissue distribution expressed as percentage injected dose per gram of tissue in normal mice heart after 4 hour. The format is ADME, organism-based. Conditions: in vivo. In outline: as §1
Series [13] is filed under the species Mus musculus. The experiment in a line: Tissue distribution expressed as percentage injected dose per gram of tissue in normal mice muscle after 2 hour. The class given is ADME, organism-based. Particulars: in vivo. The method in brief: as §1
The species entered for series [14] is Mus musculus. The experiment in a line: Tissue distribution expressed as percentage injected dose per gram of tissue in normal mice adrenals after 1 hour. The format is ADME, organism-based, Adrenal gland. Conditions: in vivo. The method in brief: as §1
The species entered for series [15] is Mus musculus. The experiment in a line: Tissue distribution expressed as percentage injected dose per gram of tissue in normal mice blood after 1 hour. Particulars: in vivo. The class given is ADME, organism-based. The method in brief:
as §1

The species entered for series [16] is Mus musculus. The experiment in a line: Tissue distribution expressed as percentage injected dose per gram of tissue in normal mice muscle after 1 hour. Particulars: in vivo. The class given is ADME, organism-based. In outline: as §1
The species named for series [17] is Mus musculus. The experiment in a line: Tissue distribution expressed as percentage injected dose per gram of tissue in normal mice spleen after 2 hour. The format is ADME, organism-based. Conditions: in vivo. The method in brief: as §1
Series [18] is filed under the species Mus musculus. The experiment in a line: Tissue distribution expressed as percentage injected dose per gram of tissue in normal mice thyroid after 2 hour. The format is ADME, organism-based, Thyroid gland. Particulars: in vivo. In outline:
as §1

The species entered for series [19] is Mus musculus. The experiment in a line: Tissue distribution expressed as percentage injected dose per gram of tissue in normal mice bone after 1 hour. The format is ADME, organism-based, Bone element. Conditions: in vivo. In outline:
as §1

Series [20] is filed under the species Mus musculus. The experiment in a line: Tissue distribution expressed as percentage injected dose per gram of tissue in normal mice stomach after 2 hour. Particulars: in vivo. The format is ADME, organism-based. The method in brief: as §1
For series [21], the species on record is Mus musculus. The experiment in a line: Tissue distribution expressed as percentage injected dose per gram of tissue in normal mice bone after 2 hour. The format is ADME, organism-based, Bone element. Particulars: in vivo. The method in brief:
as §1

The species named for series [22] is Mus musculus. The experiment in a line: Tissue distribution expressed as percentage injected dose per gram of tissue in normal mice lungs after 4 hour. The class given is ADME, organism-based, Lung. Particulars: in vivo. The method in brief:
as §1

The species entered for series [23] is Mus musculus. The experiment in a line: Tissue distribution expressed as percentage injected dose per gram of tissue in normal mice kidney after 4 hour. The class given is ADME, organism-based. Conditions: in vivo. In outline: as §1
Series [24] is filed under the species Mus musculus. The experiment in a line: Tissue distribution expressed as percentage injected dose per gram of tissue in normal mice spleen after 1 hour. The format is ADME, organism-based. Particulars: in vivo. In outline: as §1
The species named for series [25] is Mus musculus. The experiment in a line: Tissue distribution expressed as percentage injected dose per gram of tissue in normal mice heart after 2 hour. Particulars: in vivo. The format is ADME, organism-based. In outline:
as §1

The species named for series [26] is Mus musculus. The experiment in a line: Tissue distribution expressed as percentage injected dose per gram of tissue in normal mice adrenals after 2 hour. The class given is ADME, organism-based, Adrenal gland. Conditions: in vivo. The method in brief:
as §1

The species entered for series [27] is Mus musculus. The experiment in a line: Tissue distribution expressed as percentage injected dose per gram of tissue in normal mice adrenals after 4 hour. Conditions: in vivo. The format is ADME, organism-based, Adrenal gland. In outline:
as §1

Series [28] is filed under the species Mus musculus. The experiment in a line: Tissue distribution expressed as percentage injected dose per gram of tissue in normal mice blood after 2 hour. Conditions: in vivo. The class given is ADME, organism-based. In outline: as §1
For series [29], the species on record is Mus musculus. The experiment in a line: Tissue distribution expressed as percentage injected dose per gram of tissue in normal mice lungs after 1 hour. The format is ADME, organism-based, Lung. Conditions: in vivo. In outline:
as §1

Series [30] is filed under the species Mus musculus. The experiment in a line: Tissue distribution expressed as percentage injected dose per gram of tissue in normal mice thyroid after 1 hour. The format is ADME, organism-based, Thyroid gland. Conditions: in vivo. The method in brief: as §1
Series [31] is filed under the species Mus musculus. The experiment in a line: Tissue distribution expressed as percentage injected dose per gram of tissue in normal mice brain after 2 hour. The class given is ADME, organism-based. Particulars: in vivo. In outline:
as §1

The species named for series [32] is Mus musculus. The experiment in a line: Tissue distribution expressed as percentage injected dose per gram of tissue in normal mice bone after 4 hour. The class given is ADME, organism-based, Bone element. Particulars: in vivo. In outline: as §1
The species entered for series [33] is Mus musculus. The experiment in a line: Tissue distribution expressed as percentage injected dose per gram of tissue in normal mice liver after 4 hour. The class given is ADME, organism-based. Conditions: in vivo. In outline: as §1
Series [34] is filed under the species Mus musculus. The experiment in a line: Tissue distribution expressed as percentage injected dose per gram of tissue in normal mice brain after 4 hour. The class given is ADME, organism-based. Conditions: in vivo. In outline:
as §1

For series [35], the species on record is Mus musculus. The experiment in a line: Tissue distribution expressed as percentage injected dose per gram of tissue in normal mice liver after 2 hour. The class given is ADME, organism-based. Particulars: in vivo. The method in brief:
as §1

The species entered for series [36] is Mus musculus. The experiment in a line: Tissue distribution expressed as percentage injected dose per gram of tissue in normal mice muscle after 4 hour. The format is ADME, organism-based. Particulars: in vivo. In outline:
as §1

Series [37] is filed under the species Mus musculus. The experiment in a line: Tissue distribution expressed as percentage injected dose per gram of tissue in normal mice small intestine after 1 hour. Particulars: in vivo. The class given is ADME, organism-based. In outline: as §1
The species named for series [38] is Mus musculus. The experiment in a line: Tissue distribution expressed as percentage injected dose per gram of tissue in normal mice liver after 1 hour. The format is ADME, organism-based. Particulars: in vivo. In outline:
as §1

Series [39] is filed under the species Mus musculus. The experiment in a line: Tissue distribution expressed as percentage injected dose per gram of tissue in normal mice large intestine after 4 hour. The format is ADME, organism-based. Particulars: in vivo. In outline:
as §1

For series [40], the species on record is Mus musculus. The experiment in a line: Tissue distribution expressed as percentage injected dose per gram of tissue in normal mice brain after 1 hour. The class given is ADME, organism-based. Conditions: in vivo. In outline: as §1
For series [41], the species on record is Mus musculus. The experiment in a line: Tissue distribution expressed as percentage injected dose per gram of tissue in normal mice large intestine after 2 hour. Particulars: in vivo. The class given is ADME, organism-based. In outline: as §1
The species entered for series [42] is Mus musculus. The experiment in a line: Tissue distribution expressed as percentage injected dose per gram of tissue in normal mice large intestine after 1 hour. The class given is ADME, organism-based. Particulars: in vivo. In outline:
as §1

Series [43] is filed under the species Mus musculus. The experiment in a line: Tissue distribution expressed as percentage injected dose per gram of tissue in normal mice kidney after 2 hour. The class given is ADME, organism-based. Conditions: in vivo. In outline:
as §1

For series [44], the species on record is Mus musculus. The experiment in a line: tissue distribution expressed as percentage injected dose per gram of tissue in normal mice heart after 1 hour. The format is ADME, organism-based. Conditions: in vivo.

Each structure is given as a SMILES string.

Consider `N=C(N)NCc1ccc(F)c(I)c1`, for which the ID/g in series [1] stood at 1.5%; in series [2] it was 0.4%; in series [3], 4.3%; in series [4], 2.6%; in series [5] it was 5.5%; in series [6], 3.2%. Moreover, the ID/g in series [7] is given as 18.2%; in series [8], 3%; in [9], 3%; in series [10], 1.9%; in series [12], 18.3%; in series [13], 1.7%. Besides, the ID/g is 21.3% in [14]; 0.9% in series [15]; 1.7% in series [16]; 3.7% in series [17]; 1.9% in series [18]; 1.1% in series [19]. Besides, the ID/g in series [20] is 2.4%; in series [21] it was 0.9%; in series [22], 4%; in series [23], 1.9%; in series [24] it was 3.8%; in series [25], 19.5%. The ID/g in series [26] is 19.2%; in [27], 19.7%; in [28], 0.7%; in series [29], 9.7%; in [30], 1.8%; in [31] it was 0.1%. Also, the ID/g was found to be 0.7% in [32]; 6.8% in series [33]; 0.2% in series [34]; 9.2% in series [35]; 1.5% in series [36]; 5.5% in series [37]. The ID/g in [38] is reported as 10.5%; in series [39], 3.8%; in [40], 0.1%; in [41], 4.5%; in series [42] it was 3.8%; in series [43], 2.3%. Also, the IC50 turned out to be 200 nM in [11] (Homo sapiens, SK-N-SH) and 200 nM in series [11] (sk-n-sh).

As for `N=C(N)NCc1cccc(F)c1` [M-FLUOROBENZYLGUANIDINE], the ID/g in series [7] stood at 21%; in [12] it was 10.5%; in series [14] it was 13.9%; in [27], 23.8%.

Turning to `N=C(N)NCc1ccc(F)cc1`, the ID/g in [12] stood at 5.9%; in [14], 15.3%; in [44], 9.7%; in series [27], 20.3%.
